PAFAH1B2 inh: PAFAH1B2 enzyme inhibitors, primary screen, biochemical, fluorescence polarization, human; recombinant PAFAH1B2, FP-rhodamine activity probe; 340,000 compounds, 1.2% hits; AID 492953, 2010; inhibition, % at 3.39 µM; Platelet-activating factor acetylhydrolase IB subunit alpha2 (Homo sapiens), P68402;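 active = inhibition above the mean of all tested compounds plus 3 SD, cut at about 24% in these data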;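 also: 0% = enzyme with DMSO and 100% = wells lacking PAFAH1B2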
Target sequence (P68402 whole entry, looked up): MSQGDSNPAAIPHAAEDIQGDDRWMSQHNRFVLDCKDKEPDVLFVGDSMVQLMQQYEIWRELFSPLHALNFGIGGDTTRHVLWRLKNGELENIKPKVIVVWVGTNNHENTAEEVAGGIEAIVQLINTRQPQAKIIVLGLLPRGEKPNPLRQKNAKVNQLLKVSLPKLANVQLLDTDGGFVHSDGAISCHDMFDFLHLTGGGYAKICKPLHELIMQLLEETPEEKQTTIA
PREPL inh: PREPL enzyme inhibitors, primary screen, biochemical, fluorescence polarization; recombinant PREPL, fluorescence polarization activity-based probe; 320,000 compounds, 0.68% hits; AID 2751, 2010; Prolyl endopeptidase-like (Homo sapiens), Q4J6C6; inhibition, % at 5.96 µM; in the data active = inhibition above about 43%;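 also: 0% = enzyme with DMSO and 100% = wells lacking enzyme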
pPAFAH inh: pPAFAH enzyme inhibitors, primary screen, biochemical, fluorescence polarization, human | Platelet-activating factor acetylhydrolase (Homo sapiens), Q13093 | inhibition, % at 3.39 µM | 330,000 compounds, 1.5% hits | recombinant pPAFAH, FP-rhodamine probe fluorescence polarization;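 active = inhibition above the mean inhibition across the screen plus 3 SD, cut at about 25% in these data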;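 also: inhibitors block binding of the rhodamine activity-based probe so polarization drops; 0% = enzyme with DMSO and 100% = wells lacking pPAFAH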
Apaf-1 inh: inhibitors of human Apaf-1 apoptosome, primary screen, biochemical, DEVD-Rh110 fluorescence, uHTS | Apoptotic protease-activating factor 1 (Homo sapiens), O14727 | reconstituted apoptosome caspase-3 activity | inhibition, % at 20 µM | 330,000 compounds, 0.71% hits | AID 489030, 2010; active = inhibition of at least 40% at 20 µM;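 also: plate controls were DMSO wells for no effect and DEVD-CHO caspase inhibitor wells for full effect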
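System – cell-free apoptosome with Apaf-1, procaspase-3 and caspase-9 · Buffer or medium – pH 7.5 Hepes buffer with CHAPS, BSA, DTT · Also added – cytochrome c with DEVD-Rh110 · Times – 30 min compound preincubation, 50 min activation, room temperature · Technique – Rh110 fluorescence intensity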
PAFAH2 FP inh: PAFAH2 enzyme inhibitors, primary screen, biochemical, fluorescence polarization, human | inhibition, % at 3.39 µM | recombinant PAFAH2, FP-rhodamine activity probe | Platelet-activating factor acetylhydrolase 2, cytoplasmic (Homo sapiens), Q99487 | 340,000 compounds, 0.99% hits;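 active = inhibition above the mean over all tested compounds plus 3 SD, cut at about 30% in these data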;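 also: inhibitors block probe labeling of enzyme so polarization drops; 0% = enzyme with DMSO and 100% = wells lacking PAFAH2 protein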
PAFAH1B3 FP inh: PAFAH1B3 enzyme inhibitors, primary screen, biochemical, fluorescence polarization, human; Platelet-activating factor acetylhydrolase IB subunit alpha1 (Homo sapiens), Q15102; recombinant PAFAH1B3, FP-rhodamine probe; inhibition, % at 3.39 µM; 340,000 compounds, 0.28% hits;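 active = inhibition above the screen-wide average of all tested compounds plus 3 SD, cut at about 25% in these data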;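 also: 0% = enzyme with DMSO only and 100% = wells lacking PAFAH1B3 protein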
Target sequence (Q15102 whole entry, looked up): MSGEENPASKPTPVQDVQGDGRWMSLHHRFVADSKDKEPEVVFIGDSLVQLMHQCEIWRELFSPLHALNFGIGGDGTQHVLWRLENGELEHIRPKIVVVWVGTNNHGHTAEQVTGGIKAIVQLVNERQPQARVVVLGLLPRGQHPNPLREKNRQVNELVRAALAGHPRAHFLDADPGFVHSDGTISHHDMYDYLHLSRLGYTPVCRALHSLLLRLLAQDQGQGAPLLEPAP
pPAFAH FP conf: pPAFAH (PLA2G7) enzyme inhibitors, confirmation, biochemical, fluorescence polarization, human. shares compounds with pPAFAH inh. recombinant pPAFAH, FP-Rh probe fluorescence polarization. inhibition, % at 3.39 µM. 2,300 compounds, 72% hits. AID 463230, 2010;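 active = mean inhibition of the triplicate above the hit cutoff set for the earlier primary screen, cut at about 25% in these data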;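 also: 0% = enzyme with DMSO and 100% = wells lacking pPAFAH enzyme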
An asterisk follows results filed as active; · = not tested or not shown. Hits are enriched below; roughly 3.5% of the tested compounds scored in any of these assays.

SMILES	PAFAH1B2 inh	PREPL inh	pPAFAH inh	Apaf-1 inh	PAFAH2 FP inh	PAFAH1B3 FP inh	pPAFAH FP conf
CCCCC(=O)Nc1nc(C)c(-c2csc(Nc3ccccc3OC)n2)s1	9	2	17	-5	-1	7	·
Cc1ccc(NC(=O)C(C)OC(=O)CCC2CCCCC2)cc1 (centres undefined)	7	-2	43*	20	3	6	8
Clc1ccc(/C=C/c2ncc3ccccn23)cc1	0	20	16	-9	-3	-1	·
CC(=N)c1c(O)c2ccccc2oc1=O	5	12	63*	0	2	3	1
O=c1oc2c(O)c(O)cc3c(=O)oc4c(O)c(O)cc1c4c23	88*	54*	93*	·	85*	68*	92*
COc1cccc(N=Cc2ccc(O)cc2O)c1	2	10	9	-13	2	2	·
COc1ccccc1NC(=O)NCc1nc(-c2ccc(C(F)(F)F)cc2)no1	·	12	-1	9	·	·	·
C/C(=N\NC(=O)c1cc(C)nc2ccccc12)c1ccco1	0	1	0	1	5	9	·
O=C(O)c1ccc2c(c1)[C@@H]1C=CC[C@@H]1[C@H](c1ccccn1)N2	33*	14	64*	27	49*	61*	15
Oc1ccc(C[C@H]2CNC(=S)N2CC2CCCN2C[C@H](Cc2ccccc2)N2C[C@H](Cc3ccc(O)cc3)N(CCc3ccccc3)C2=S)cc1 (some centres undefined)	-7	·	·	·	-36	-13	·
CCc1cc(=O)oc2cc(C)c(CN3CCCC(C)C3)c(O)c12 (centres undefined)	-3	5	52*	4	8	6	13
COc1ccc(S(=O)(=O)Nc2ccc(F)cc2)cc1N(C)S(=O)(=O)c1ccc(Cl)cc1	-2	-2	38*	5	6	3	35*
Nc1c(N)c2ccccc2oc1=O	5	-1	0	-12	4	1	·
Cc1cccc(N/N=C/c2ccc(O)c(O)c2O)c1	-3	5	45*	8	7	8	44*
Cc1ccc(S(=O)(=O)N2[C@@H](c3ccc(C(C)(C)C)cc3)C(C(=O)O)=CC[C@H]2c2ccc3c(c2)OCO3)cc1	92*	10	58*	9	10	4	17
Cc1cccc(S(=O)(=O)Nc2ccc(-c3cn4ccccc4n3)cc2)c1	2	-6	35*	9	12	2	22
COc1ccccc1/C=C/C(=O)OCC(=O)Nc1nnc(-c2ccccc2)o1	-5	·	·	7	4	5	·
Cc1ccc(/C=C(\C#N)C(=O)NCC2CCCO2)o1 (centres undefined)	-4	-1	-6	2	-4	13	·
O=C1/C(=C\c2cccc([N+](=O)[O-])c2O)SC(=S)N1Cc1ccccc1	-1	-16	35*	·	2	-12	77*
CC(CCc1ccccc1)NC(=O)COC(=O)c1cccc2ccccc12 (centres undefined)	0	-35	4	13	26	6	·
CC(C(=O)Nc1ccc(OCc2ccccc2)cc1)N1CCCC1 (centres undefined)	2	0	-2	-3	6	1	·
COC(=O)CCC(=O)N1CN2CN(C(=O)CCC(=O)OC)CC([N+](=O)[O-])(C2)C1	1	-11	-10	-152	2	8	·
CCCn1c(N)c(N(CCOC)C(=O)c2cccc(C(F)(F)F)c2)c(=O)[nH]c1=O	7	-4	3	1	1	7	·
O=C(N/N=C/c1cc([N+](=O)[O-])ccc1O)c1cccc2cc[nH]c12	-3	13	61*	-5	24	-9	52*
C=CCn1c(SCC(=O)c2ccc(O)c(O)c2)nnc1-c1cccc(C)c1	9	16	35*	-2	29	9	80*
SMILES	PAFAH1B2 inh	PREPL inh	pPAFAH inh	Apaf-1 inh	PAFAH2 FP inh	PAFAH1B3 FP inh	pPAFAH FP conf
Fc1ccc(Nc2ccc3ccccc3n2)c(F)c1	5	2	4	-13	0	3	·
CC(C)Cc1ccc(C(=O)Nc2ccc(Cc3ccncc3)cc2)o1	5	·	·	14	0	3	·
COc1cc(CNc2ccc(O)cc2)cc(Br)c1OCc1ccccc1	8	21	35*	20	10	5	13
CS(=O)(=O)c1ccc(C(=O)OCC(=O)NCc2cccs2)cc1[N+](=O)[O-]	-3	27	36*	2	38*	8	7
COc1ccc(NC(=S)N2CCCC2c2ccc(OC)c(OC)c2)cc1 (centres undefined)	0	11	10	-2	-2	1	·
COc1ccc(N(CC(=O)Nc2cc(C)ccc2OC)S(=O)(=O)c2c(C)noc2C)cc1	0	15	45*	6	1	4	8
N#Cc1c(-c2ccccc2Cl)cc(-c2ccccc2)nc1Br	1	10	35*	13	3	-5	16
COc1ccc(/C=N/n2c(C)nc3c([nH]c4ccccc43)c2=O)cc1CN1CCCC(C)(C)C1	-2	4	-1	14	0	9	·
CCN(CC)c1nc(N)c2c(N)n(-c3ccccc3C)c(=S)c(C#N)c2c1C#N	25*	14	47*	4	43*	12	31*
CCN(CC(=O)Nc1c(F)cccc1F)C(=O)/C=C/c1ccc2ccccc2n1	-1	-1	40*	27	15	6	25*
CC(=O)C[C@@H](O)CC(=O)[C@H]1OC(=O)CCCCCc2ccccc21	7	9	5	-11	0	13	·
COc1cccc(/C=N/NC(=S)NCc2ccco2)c1OC	-1	0	2	-5	5	2	·
COc1ccc(CCc2ccc3ccccc3n2)cc1	3	·	·	·	5	5	·
CC(=O)c1cccc(S(=O)(=O)Nc2c(C)nn(C)c2C)c1	4	0	2	-3	-5	5	·
OCCC1CN(Cc2cccc3nccnc23)CCN1Cc1ccc(F)c(F)c1 (centres undefined)	-1	2	-1	-10	5	-2	·
CCCCN1CC(COCc2ccccc2)Oc2cccc(Oc3ccc(F)cc3)c2S1(=O)=O (centres undefined)	-4	·	·	·	-11	-1	·
